Data reported in ChEMBL document CHEMBL3393009 (J Med Chem, 2015).

Assays:
[1] = AUC in rat at 5 mg/kg, po; format: ADME, organism-based; design: dose 5 mg/kg, route oral; details: plasma
Rattus norvegicus [2] = assay: Volume of distribution at steady state in rat at 5 mg/kg, po; format: ADME, organism-based; design: dose 5 mg/kg, route oral; details: in vivo
[3] = Tmax in dog at 5 mg/kg, po; format: ADME, organism-based, Canis lupus familiaris; design: dose 5 mg/kg, route oral; details: in vivo
Mus musculus [4] = assay: Inhibition of wild type LRRK2 […] phosphorylation in BAC-transgenic C57BL/6J mouse kidney at 3 to 100 mg/kg, sc measured after 90 mins post dose; format: functional; details: dose mg/kg 3-100; route subcutaneous
Procedure, shortened: (§1)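 Mice given compound subcutaneously in 10% NMP/20% SBECD vehicle: four-month-old C57BL/6J (wild type) or seven-month-old LRRK2 BAC-Tg G2019S. Tissues collected 90 min after dose. pS935, and pS1292 (custom antibody) in transgenic brain, read by Western blot of brain/kidney lysates against vehicle controls. Mean ± SEM.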

Mus musculus [5] = assay: Inhibition of LRRK2 […] mutant […] phosphorylation in BAC-transgenic mouse at 3 to 100 mg/kg, sc measured after 90 mins post dose; format: functional; details: dose mg/kg 3-100; route subcutaneous; procedure, shortened: as §1
Mus musculus [6] = assay: Inhibition of LRRK2 […] mutant S1292 phosphorylation in BAC-transgenic mouse at 3 to 100 mg/kg, sc measured after 90 mins post dose; format: functional; details: dose mg/kg 3-100; route subcutaneous; procedure, shortened: as §1
Rattus norvegicus [7] = assay: fCmax in Wistar Han rat at 6 mg/kg, po bid for 14 days; format: ADME, organism-based; design: dose 6 mg/kg, route oral; details: in vivo, 336 h
Rattus norvegicus [8] = assay: fAUC in Wistar Han rat at 6 mg/kg, po bid for 14 days; format: ADME, organism-based; design: dose 6 mg/kg, route oral; details: in vivo, 336 h
Procedure, shortened: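 Wistar Han rats dosed orally twice daily in 10% propylene glycol/20% PEG400/methylcellulose vehicle. Unbound plasma exposure measured on days 1 and 11.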

Rattus norvegicus [9] = assay: Drug coverage index, ratio fAUC in Wistar Han rat at 6 mg/kg, po bid for 14 days to IC50 for LRRK2 […] phosphorylation in Wistar Han rat brain at 6 to 60 mg/kg, po bid for 14 days; format: ADME, organism-based; details: in vivo, 336 h
Procedure, shortened: (§2)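 Wistar Han rats (200–300 g, 8–11 weeks old) were dosed by oral gavage twice daily for 14 days. Vehicle was 10% propylene glycol/20% PEG400/70% 9.5% methocellulose.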

Rattus norvegicus [10] = assay: Drug coverage index, ratio fAUC in Wistar Han rat at 20 mg/kg, po bid for 14 days to IC50 for LRRK2 […] phosphorylation in Wistar Han rat brain at 6 to 60 mg/kg, po bid for 14 days; format: ADME, organism-based; details: in vivo, 336 h; procedure, shortened: as §2

## N#Cc1cccc(-c2c[nH]c3ncnc(N4CCOCC4)c23)c1
[1]
  AUC: 629 ng·h/mL
Rattus norvegicus [2]
  Vdss: 1.83 L/kg
[3]
  Tmax: 22.8 min
Mus musculus [4]
  fIC50: 11 nM
Mus musculus [5]
  fIC50: 103 nM
Mus musculus [6]
  fIC50: 21 nM
Rattus norvegicus [7]
  fCmax: 86 nM
Rattus norvegicus [8]
  fAUC: 0.843 µM·h
Rattus norvegicus [9]
  Ratio: 2
Rattus norvegicus [10]
  Ratio: 12
